One experiment deals with JVM-2. Kind of experiment: Induction of cell cycle arrest in human JVM-2 cells assessed as increase in 2n cell population measured upto 5000 nM measured for 3 days by propidium iodide staining based flow cytometric analysis. The format is functional. Conditions: time 3.0 day.
Another experiment relates to Z-138. Briefly: In vivo inhibition of PRMT5 in human Z138 cells xenografted in mouse assessed as increase in GADD45A expression at 100 mg/kg, po BID measured for 7 days. Format: functional, organism-based. The note with it: time 7.0 day. A general note: In xenograft studies the graft and the host belong to different species.
For another experiment, the system named is Maver1. Briefly: Induction of apoptosis in human MAVER-1 cells assessed as dead cells incubated for 6 days by annexin-V/FITC propidium iodide staining based flow cytometry analysis. The format is functional, cell-based. The note with it: dose <= 5000.0 nM, time 6.0 day. For orientation: A flow cytometer gives signals particle by particle.
The next experiment concerns MCL. Kind of experiment: Induction of cell cycle arrest in human MCL cells assessed as increase in 2n cell population measured upto 5000 nM measured for 3 days by propidium iodide staining based flow cytometric analysis. The format is functional. Conditions: time 3.0 day.
Another experiment concerns SNU-5. Kind of experiment: Antiproliferative activity against human SNU-5 cells assessed as cell growth inhibition incubated for 10 days. The note with it: SNU-5, 240 h, time 10 day. The format is functional.
Another experiment relates to SK-UT-1. Kind of experiment: Antiproliferative activity against human SK-UT-1 cells assessed as cell growth inhibition incubated for 10 days. The note with it: SK-UT-1, 240 h, time 10 day. Format: functional.
For experiment [1], the target named is Protein arginine N-methyltransferase 5 (Homo sapiens) (UniProt O14744). Briefly: Inhibition of PRMT5 in human Z138 cells assessed as short MDM4 splicing at 200 to 1000 nM incubated for 3 days by RT-PCR analysis. Format: cell-based. The note with it: dose 200-1000 nM, time 3.0 day.
A further experiment relates to ASPC1. Briefly: Antiproliferative activity against human ASPC1 cells assessed as cell growth inhibition incubated for 10 days. The format is functional. The note with it: ASPC1, 240 h, time 10 day. The procedure, abridged:
(§1)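 Cells kept in RPMI-1640 with 10% FBS, 2 mM L-alanyl-L-glutamine and 1 mM Na pyruvate (or a special medium) at 37°C, 5% CO2. Compound added 24 h after seeding, 10 concentrations in 3.16-fold dilution, 0.1% DMSO final. Medium replaced and cells re-dosed at 168 h; 240 h incubation. Nuclei fixed, dye-stained and imaged. gIC50 = growth midway between untreated and time-zero cell counts, from a 4-parameter fit.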

Experiment [2] deals with A 172. Kind of experiment: Antiproliferative activity against human A-172 cells assessed as cell growth inhibition incubated for 10 days. The format is functional. The note with it: A 172, 240 h, time 10 day. In short, it runs like this:
as §1

A further experiment has as its system SCC-4. Kind of experiment: Antiproliferative activity against human SCC-4 cells assessed as cell growth inhibition incubated for 10 days. The format is functional. The note with it: SCC-4, 240 h, time 10 day.
The next experiment deals with BE(2)-C. Kind of experiment: Antiproliferative activity against human BE2C cells assessed as cell growth inhibition incubated for 10 days. Format: functional. Conditions: 240 h, time 10 day. In short, it runs like this:
as §1

For a further experiment, the system named is BPH-1. Kind of experiment: Antiproliferative activity against human BPH-1 cells assessed as cell growth inhibition incubated for 10 days. The format is functional. Conditions: BPH-1, 240 h, time 10 day. In short, it runs like this: as §1
For a further experiment, the system named is HEC-1-A. Kind of experiment: Antiproliferative activity against human HEC-1-A cells assessed as cell growth inhibition incubated for 10 days. Format: functional. The note with it: 240 h, time 10 day. The procedure, abridged:
(§2)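 Outsourced panel run in 384-well plates. Cells were grown in RPMI-1640/10% FBS or a special medium at 37°C, 5% CO2. Compound was added 24 h after seeding as a 10-point, 3.16-fold series in 0.1% DMSO. Medium was refreshed and cells re-dosed at 168 h, with a time-zero plate kept. At 240 h cells were fixed, nuclei stained and imaged. gIC50 is growth midway between untreated and time zero, from a 4-parameter fit.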

Experiment [3] deals with Protein arginine N-methyltransferase 5 (Homo sapiens) (UniProt O14744). Briefly: Inhibition of PRMT5 in p53 knockout human Z138 cells at 1 to 100000 nM incubated for 3 to 6 days. The format is cell-based. The note with it: dose 1-100000 nM, time 3-6 day.
A further experiment relates to Y79. Kind of experiment: Antiproliferative activity against human Y79 cells assessed as cell growth inhibition incubated for 10 days. Conditions: Y79, 240 h, time 10 day. The format is functional.
For a further experiment, the system named is A673. Kind of experiment: Antiproliferative activity against human A673 cells assessed as cell growth inhibition incubated for 10 days. The format is functional. Conditions: A673, 240 h, time 10 day. In short, it runs like this: as §1
The nature of experiment [4]: Antiproliferative activity against human MT-3 cells assessed as cell growth inhibition incubated for 10 days. The format is functional. The note with it: MT-3, 240 h, time 10 day.
The subject of the next experiment is JAR. Kind of experiment: Antiproliferative activity against human JAR cells assessed as cell growth inhibition incubated for 10 days. The note with it: 240 h, time 10 day. The format is functional. In short, it runs like this: (§3)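 Eurofins-panel 10-day assay in 384-well plates. Cells grown in RPMI-1640 with 10% FBS, 2 mM L-alanyl-L-glutamine and 1mM Na pyruvate, or a special medium, at 37°C in 5% CO₂. Compound added 24 h after seeding, 10-point 3.16-fold series in 0.1% DMSO. Medium replaced and compound re-dosed at 168 h. Nuclei fixed and stained after 240 h, then imaged to give a relative cell count. gIC50 is the concentration giving growth midway between untreated and time-zero counts, from a 4-parameter fit.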

A further experiment deals with SNU1. Kind of experiment: Antiproliferative activity against human SNU1 cells assessed as cell growth inhibition incubated for 10 days. The note with it: SNU1, 240 h, time 10 day. The format is functional.
For another experiment, the system named is DOHH-2. Kind of experiment: Antiproliferative activity against human DOHH-2 cells assessed as cell growth inhibition incubated for 6 days by celltiter-glo assay. The format is functional. The note with it: DOHH-2, 144 h, time 6 day. (ATP-based viability assays read luminescence as a measure of living cells.)
For the next experiment, the system named is MG-63. Kind of experiment: Antiproliferative activity against human MG-63 cells assessed as cell growth inhibition incubated for 10 days. Format: functional. Conditions: MG-63, 240 h, time 10 day.
The next experiment relates to HOS. Briefly: Antiproliferative activity against human HOS cells assessed as cell growth inhibition incubated for 10 days. Format: functional. Conditions: 240 h, time 10 day. In short, it runs like this:
as §2

For the next experiment, the system named is NCI-H747. Briefly: Antiproliferative activity against human NCI-H747 cells assessed as cell growth inhibition incubated for 10 days. Format: functional. The note with it: NCI-H747, 240 h, time 10 day.
In another experiment the test system is Calu-1. Kind of experiment: Antiproliferative activity against human Calu-1 cells assessed as cell growth inhibition incubated for 10 days. The format is functional. Conditions: Calu-1, 240 h, time 10 day. In short, it runs like this:
as §2

The subject of another experiment is SW 954. Briefly: Antiproliferative activity against human SW 954 cells assessed as cell growth inhibition incubated for 10 days. The note with it: SW 954, 240 h, time 10 day. The format is functional.
The next experiment deals with SCC-9. Kind of experiment: Antiproliferative activity against human SCC-9 cells assessed as cell growth inhibition incubated for 10 days. Format: functional. The note with it: SCC-9, 240 h, time 10 day.
In experiment [5] the target is Protein arginine N-methyltransferase 5 (Homo sapiens) (UniProt O14744). Briefly: Inhibition of PRMT5 in human Z138 cells expressing full length MDM4 assessed as induction of p21 at 1 uM incubated for 4 days by Western blot analysis. Format: cell-based. The note with it: time 4.0 day.
In the next experiment the test system is SW1783. Kind of experiment: Antiproliferative activity against human SW1783 cells assessed as cell growth inhibition incubated for 10 days. The format is functional. The note with it: SW1783, 240 h, time 10 day.
Experiment [6] has as its system A 172. Briefly: Antiproliferative activity against human A-172 cells assessed as cell growth inhibition incubated for 6 days by celltiter-glo assay. The format is functional. Conditions: A 172, 144 h, time 6 day.
A further experiment has as its system WiDr. Kind of experiment: Antiproliferative activity against human WiDr cells assessed as cell growth inhibition incubated for 10 days. The format is functional. Conditions: 240 h, time 10 day.
The test system of another experiment is J-RT3-T3-5. Briefly: Antiproliferative activity against human J-RT3-T3-5 cells assessed as cell growth inhibition incubated for 10 days. Format: functional. Conditions: J-RT3-T3-5, 240 h, time 10 day. In short, it runs like this:
as §3

The test system of the next experiment is NCI-H292. Kind of experiment: Antiproliferative activity against human NCI-H292 cells assessed as cell growth inhibition incubated for 10 days. The format is functional. Conditions: NCI-H292, 240 h, time 10 day.
The subject of another experiment is COLO 205. Kind of experiment: Antiproliferative activity against human COLO 205 cells assessed as cell growth inhibition incubated for 10 days. The note with it: COLO 205, 240 h, time 10 day. Format: functional. In short, it runs like this:
as §1

Calls of active or inactive are those of the source. The calls are words filed in the database; no cut-off is given here.

These results are taken from ChEMBL document CHEMBL5653630, “Activation of the p53-MDM4 regulatory axis defines the anti-tumour response to PRMT5 inhibition through its role in regulating cellular splicing” (Sci Rep, 2018).

Chain of Protein arginine N-methyltransferase 5 (Homo sapiens) (O14744 whole entry): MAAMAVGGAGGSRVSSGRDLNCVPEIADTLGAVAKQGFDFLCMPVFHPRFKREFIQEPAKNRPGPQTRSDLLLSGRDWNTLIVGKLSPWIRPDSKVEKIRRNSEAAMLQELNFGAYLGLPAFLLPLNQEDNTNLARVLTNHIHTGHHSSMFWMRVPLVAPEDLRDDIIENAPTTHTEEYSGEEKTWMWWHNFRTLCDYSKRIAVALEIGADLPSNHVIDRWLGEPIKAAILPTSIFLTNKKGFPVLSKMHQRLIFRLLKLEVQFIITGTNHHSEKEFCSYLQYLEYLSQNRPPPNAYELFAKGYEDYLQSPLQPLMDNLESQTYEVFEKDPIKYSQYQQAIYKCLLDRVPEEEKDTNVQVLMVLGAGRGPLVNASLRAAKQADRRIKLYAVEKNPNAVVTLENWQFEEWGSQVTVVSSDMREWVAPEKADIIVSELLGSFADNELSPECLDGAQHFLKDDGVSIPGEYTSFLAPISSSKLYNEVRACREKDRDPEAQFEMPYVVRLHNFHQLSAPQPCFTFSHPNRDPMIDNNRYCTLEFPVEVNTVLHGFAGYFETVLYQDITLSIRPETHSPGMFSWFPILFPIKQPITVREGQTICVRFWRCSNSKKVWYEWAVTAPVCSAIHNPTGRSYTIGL

In the case of `CC(=O)N1CCC(Nc2cc(C(=O)NC[C@H](O)CN3CCc4ccccc4C3)ncn2)CC1` [PEMRAMETOSTAT], the result in the experiment with JVM-2 and in the experiment with MCL was Active. For the same compound, the inhibition result in the experiment on Z-138 is “Active”. Also, in the experiment on Maver1, the Activity result was “Dose-Dependent Effect”.
The term GI50 denotes the concentration at which growth is held to half of that of the control. For the compound `O=C(NC[C@H](O)CN1CCc2ccccc2C1)c1ccnc(NC2CCC2)c1`, the GI50 in the experiment on SNU-5 turned out to be 110 nM; in the experiment on SK-UT-1, 42.1 nM; with ASPC1 it was 302 nM; in the experiment with A 172 [2], 29.6 nM; with SCC-4, 286 nM; in the experiment with BE(2)-C, 803 nM. Moreover, the 50% growth inhibitory concentration (GI50) in the experiment with BPH-1 is 718 nM; in the experiment on HEC-1-A, 2440 nM; in the experiment on Y79 it was 113 nM; in the experiment with A673, 119 nM; in experiment [4] it was 46.4 nM; in the experiment on JAR, 485 nM. Besides, the concentration for 50% growth inhibition (GI50) was found to be 1040 nM in the experiment with SNU1; 116 nM in the experiment on DOHH-2; 96 nM in the experiment with MG-63; 223 nM with HOS; 2580 nM in the experiment with NCI-H747; 3050 nM in the experiment on Calu-1. The GI50 came out at 10000 nM in the experiment with SW 954; 747 nM with SCC-9; 389 nM with SW1783; 590 nM with A 172 [6]; 505 nM in the experiment with WiDr; 43.2 nM in the experiment with J-RT3-T3-5. Besides, the concentration for 50% growth inhibition (GI50) with NCI-H292 was found to be 166 nM; in the experiment with COLO 205, 10000 nM. For the same compound, the inhibition entry in experiment [1] and in experiment [3] was “Active” throughout. Moreover, in experiment [5], the inhibition entry is “inactive”.
